{
  "source": "ChEMBL document CHEMBL4152203",
  "about": "“Antiproliferative hydrogen sulfide releasing evodiamine derivatives and their apoptosis inducing properties” (Eur J Med Chem, 2018)",
  "key": {"MCF7": {"test_system": "MCF7", "test": "Antiproliferative activity against human MCF7 cells after 72 hrs by MTT assay", "type": "functional, cell-based", "details": "MCF7, 72 h", "outline": "(§1)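 Cells seeded and pre-incubated 24 h at 37 °C, 5% CO2, then exposed to compounds for 72 h. MTT (5 mg/mL stock) added for 4 h, formazan dissolved in DMSO for 10 min at room temperature, absorbance read at 570 nm. 0.1% DMSO as negative and 5-FU as positive reference. IC50 derived from inhibition ratios; mean ± SD of three independent experiments.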"}, "PBMC": {"test_system": "PBMC", "test": "Antiproliferative activity against human PBMC cells after 72 hrs by MTT assay", "type": "cell-based", "outline": "as §1"}, "HL-60 [1]": {"test_system": "HL-60", "test": "Cell cycle arrest in human HL60 cells assessed as accumulation at G2/M phase at 0.3 uM after 48 hrs by propidium iodide/RNase A staining-based flow cytometric analysis (reference value: 10.19%)", "type": "functional"}, "HL-60 [2]": {"test_system": "HL-60", "test": "Cell cycle arrest in human HL60 cells assessed as accumulation at G2/M phase at 0.6 uM after 48 hrs by propidium iodide/RNase A staining-based flow cytometric analysis (reference value: 10.19%)", "type": "functional"}, "HL-60 [3]": {"test_system": "HL-60", "test": "Cell cycle arrest in human HL60 cells assessed as accumulation at G1 phase at 1.2 uM after 48 hrs by propidium iodide/RNase A staining-based flow cytometric analysis (reference value: 65.75%)", "type": "functional"}, "HL-60 [4]": {"test_system": "HL-60", "test": "Induction of apoptosis in human HL60 cells assessed as early apoptotic cells at 0.3 uM after 48 hrs by Annexin V-FITC/propidium iodide staining-based flow cytometric analysis (reference value: 1.11%)", "type": "functional"}, "HL-60 [5]": {"test_system": "HL-60", "test": "Induction of apoptosis in human HL60 cells assessed as early apoptotic cells at 0.6 uM after 48 hrs by Annexin V-FITC/propidium iodide staining-based flow cytometric analysis (reference value: 2.31%)", "type": "functional"}, "HL-60 [6]": {"test_system": "HL-60", "test": "Induction of apoptosis in human HL60 cells assessed as necrotic cells at 1.2 uM after 48 hrs by Annexin V-FITC/propidium iodide staining-based flow cytometric analysis (reference value: 0.02%)", "type": "functional"}, "HL-60 [7]": {"test_system": "HL-60", "test": "Induction of apoptosis in human HL60 cells assessed as morphological changes by measuring chromatin condensation at 0.3 to 1.2 uM after 48 hrs by Hoechst 33258 staining-based fluorescence microscopic analysis", "type": "functional, cell-based", "outline": "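HL-60 pre-incubated 24 h, then treated 48 h with 0, 0.3, 0.6 or 1.2 μM compound or vehicle. Cells were harvested, washed twice in PBS, stained with Hoechst 33258 (2 mg/mL in PBS) for 15 min at room temperature in darkness, washed, mounted and examined by fluorescence microscopy with a DAPI filter.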"}, "HL-60 [8]": {"test_system": "HL-60", "test": "Induction of apoptosis in human HL60 cells assessed as increase in Bax level at 0.3 to 1.2 uM after 48 hrs by Western blot analysis", "type": "functional, cell-based", "outline": "(§2)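 HL-60 treated in triplicate with 0.3, 0.6 or 1.2 μM compound; exposure is 72 h in the methods and 48 h in the legend. Lysates were run on 10% SDS-PAGE, transferred to nitrocellulose, blocked in 5% milk, and probed overnight at 4 °C with monoclonal antibodies (Bcl-2, Bax, cytochrome c, caspase-9/-3, p53, cyclin B1, cdc2). ECL detection; densitometry relative to GAPDH.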"}, "HL-60 [9]": {"test_system": "HL-60", "test": "Induction of apoptosis in human HL60 cells assessed as downregulation of Bcl2 expression at 0.3 to 1.2 uM after 48 hrs by Western blot analysis", "type": "functional, cell-based", "outline": "as §2"}, "HL-60 [10]": {"test_system": "HL-60", "test": "Induction of apoptosis in human HL60 cells assessed as decrease in cyclin B1 protein expression level at 0.3 to 1.2 uM after 48 hrs by Western blot analysis", "type": "functional, cell-based", "outline": "as §2"}, "HL-60 [11]": {"test_system": "HL-60", "test": "Induction of mitochondrial membrane potential loss in human HL60 cells assessed as cell population with mitochondrial membrane potential collapse at 1.2 uM after 48 hrs by JC1 staining-based flow cytometry analysis (reference value: 7.65%)", "type": "functional"}, "HL-60 [12]": {"test_system": "HL-60", "test": "Induction of mitochondrial membrane potential loss in human HL60 cells assessed as cell population with intact mitochondrial membrane potential at 1.2 uM after 48 hrs by JC1 staining-based flow cytometry analysis (reference value: 92.35%)", "type": "functional"}},
  "note": "The source made the active and inactive calls. The rule behind the calls is not given here.",
  "data": [
    {"smiles": "CN1c2ccccc2C(=O)N2CCc3c(n(CCCCC(=O)OCCCCOc4ccc(-c5cc(=S)ss5)cc4)c4ccccc34)C21", "note": "(centres undefined)", "values": [
      {"measurement": "IC50", "setting": "MCF7", "value": 44.8, "unit": "µM"},
      {"measurement": "IC50", "setting": "PBMC", "value": "> 100", "unit": "µM"},
      {"measurement": "Activity", "setting": "HL-60 [1]", "value": 11.41, "unit": "%"},
      {"measurement": "Activity", "setting": "HL-60 [2]", "value": 16.63, "unit": "%"},
      {"measurement": "Activity", "setting": "HL-60 [3]", "value": 35.32, "unit": "%"},
      {"measurement": "Activity", "setting": "HL-60 [4]", "value": 4.53, "unit": "%"},
      {"measurement": "Activity", "setting": "HL-60 [5]", "value": 19.5, "unit": "%"},
      {"measurement": "Activity", "setting": "HL-60 [6]", "value": 0.11, "unit": "%"},
      {"measurement": "Activity", "setting": "HL-60 [7]", "value": "Active"},
      {"measurement": "Activity", "setting": "HL-60 [8]", "value": "Active"},
      {"measurement": "Activity", "setting": "HL-60 [9]", "value": "Active"},
      {"measurement": "Activity", "setting": "HL-60 [10]", "value": "Active"},
      {"measurement": "Activity", "setting": "HL-60 [11]", "value": 35.01, "unit": "%"},
      {"measurement": "Activity", "setting": "HL-60 [12]", "value": 64.99, "unit": "%"}
    ]}
  ]
}
